Each block holds one compound with its values, some of them ahead of it. Active and inactive are the calls of the source. No cut-off for these calls is given here. Starred links: 1 amine or outer side, 2 acyl side, 3 side chain; linkers in the order of their positions; H or OH if unused. Non-standard residues stand in square brackets, D forms with d. Residues, ends and D or L forms follow the SMILES beside them. X1 = O=C1[C@@H](N[*:1])Cc2ccccc2CN1CCC(=O)[*:2]; Dmt = Cc1cc(O)cc(C)c1C[C@H](N)C(=O)O; β3hF = N[C@H](CC(=O)O)Cc1ccccc1
Legend:
Mus musculus [1] = test: Antinociceptive activity in CD1 mouse assessed as increase in tail-flick latency at 5.6 umol/kg, sc measured up to 7 hrs post dose; format: functional, organism-based
Mu-type opioid receptor [2] = biological target: T1, Mu-type opioid receptor (Homo sapiens, UniProt P35372); test: Agonist activity at human MOR expressed in human U2OS cells co-expressing enzyme acceptor-tagged beta-arrestin2 fusion protein assessed as induction of beta-arrestin2 recruitment preincubated for 90 mins measured by PathHunter assay; format: functional, cell-based
Mus musculus [3] = test: Antinociceptive activity in CD1 mouse assessed as increase in tail-flick latency at 0.56 umol, sc co-formulated with H-Phe-Gln-Phe-Gln-Phe-Lys-NH2 measured up to 72 hrs post dose; format: functional, organism-based
Summary of the method: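 Mice received peptide (0.56 μmol/mouse) co-formulated with hydrogelator at 2% (v/w), sc in 150 μL per mouse. Controls were hydrogelator alone or saline. Radiant-heat tail-flick test read as %MPE over time, with AUC calculated. 6−8 mice per group, mean ± SEM. Two-way ANOVA with Bonferroni post hoc test.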

Mu-type opioid receptor [4] = biological target: T1, Mu-type opioid receptor; test: Displacement of [3H]DAMGO from human MOR expressed in CHO cell membranes after 60 mins by liquid scintillation counting
Mu-type opioid receptor [5] = biological target: T1, Mu-type opioid receptor; test: Agonist activity at human MOR expressed in CHO cell membranes after 60 mins by [35S]GTPgammaS binding assay; format: functional
Summary of the method: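 Membranes from CHO cells stably expressing human MOR; agonist-stimulated [35S]GTPγS binding. Potency given as EC50 and efficacy (full or partial agonism) measured at human MOR.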

[6] = Metabolic stability in C57BL/6 mouse hind limb assessed as compound remaining at 150 ul, sc measured after 72 hrs post dose by SPECT/CT analysis; format: ADME, organism-based, Hindlimb; settings: read-out: Stability
Summary of the method: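 Hydrogel degradation was followed after subcutaneous injection in mice by determining the hydrogel volume remaining at the injection site, up to 72 h.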

Mus musculus [7] = test: Antinociceptive activity in CD1 mouse assessed as increase in tail-flick latency at 0.30 umol, sc co-formulated with H-Phe-Glu-Phe-Gln-Phe-Lys-NH2 measured up to 72 hrs post dose; format: functional, organism-based
Mus musculus [8] = test: Antinociceptive activity in CD1 mouse assessed as increase in tail-flick latency at 1.8 umol/kg, sc measured after 4 hrs post dose; format: functional, organism-based
Mus musculus [9] = test: Antinociceptive activity in sc dosed CD1 mouse assessed as increase in tail-flick latency measured up to 24 hrs post dose; format: functional, organism-based
Mus musculus [10] = test: Antinociceptive activity in sc dosed CD1 mouse assessed as increase in tail-flick latency measured up to 3 hrs post dose; format: functional, organism-based
Mus musculus [11] = test: Antinociceptive activity in CD1 mouse assessed as increase in tail-flick latency at 0.58 umol/kg, sc co-formulated with H-Phe-Glu-Phe-Gln-Phe-Lys-NH2 measured up to 72 hrs post dose; format: functional, organism-based
[12] = Half life in human plasma at 9 uM at 37 degC by LC-MS analysis; format: ADME, cell-free
Summary of the method: (§1)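 Peptides were incubated in human plasma at 37 °C, and samples were collected at different time points. Half-life was calculated from the degradation profile. Major metabolites were identified by LC−MS analysis of the collected samples.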

Mus musculus [13] = test: Antinociceptive activity in CD1 mouse assessed as increase in tail-flick latency at 5.8 umol/kg, sc measured after 8 hrs post dose; format: functional, organism-based
Mus musculus [14] = test: Antinociceptive activity in CD1 mouse assessed as increase in tail-flick latency at 14 umol/kg, sc measured up to 96 hrs post dose relative to control; format: functional
Mus musculus [15] = test: Antinociceptive activity in CD1 mouse assessed as increase in tail-flick latency at 13 umol/kg, sc measured up to 96 hrs post dose relative to control; format: functional
[16] = Prodrug conversion in human plasma assessed as H-Dmt-DArg-Phe-Phe-Gln-OH metabolite formation at 9 uM after 30 to 45 mins by LC-MS analysis; format: ADME, cell-free
[17] = Prodrug conversion in human plasma assessed as H-Dmt-DArg-Phe-Phe-Gln-Phe-Gln-OH metabolite formation at 9 uM after 30 to 45 mins by LC-MS analysis; format: ADME, cell-free; summary of the method: as §1
Mus musculus [18] = test: Antinociceptive activity in sc dosed CD1 mouse assessed as increase in tail-flick latency measured up to 72 hrs post dose; format: functional, organism-based
Summary of the method: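 Radiant heat tail-flick test in mice after subcutaneous injection of 150 μL per mouse. The peptide (0.56 μmol/mouse) was given coformulated with hydrogelator (2% v/w) or conjugated as a biogel (2% v/w). Hydrogelator alone and saline served as controls. Latency was followed as %MPE over time with AUC calculated. Groups were 6−8 mice, reported as mean ± SEM, with two-way ANOVA and Bonferroni post hoc test.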

[19] = Prodrug conversion in human plasma assessed as H-Dmt-DArg-Phe-OH metabolite formation at 9 uM after 30 to 45 mins by LC-MS analysis; format: ADME, cell-free; summary of the method: as §1
Mus musculus [20] = test: Antinociceptive activity in CD1 mouse assessed as increase in tail-flick latency at 3.9 umol/kg, sc measured up to 3 to 4 hrs post dose; format: functional, organism-based
Summary of the method: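 Radiant heat tail-flick test on an analgesiometer after subcutaneous injection of solutions in mice. Doses were 3.0, 3.9, 4.2 or 6.8 μmol/kg, with saline as control. Response was expressed as %MPE over time and AUC was calculated. Groups were 6−8 mice, reported as mean ± SEM, with two-way ANOVA and Bonferroni post hoc test.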

Mus musculus [21] = test: Antinociceptive activity in CD1 mouse assessed as increase in tail-flick latency at 6.8 umol/kg, sc measured up to 8 hrs post dose; format: functional, organism-based
Summary of the method: (§2)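 Peptide given as a solution, sc, with a saline control group. Radiant-heat tail-flick test read as %MPE over time, with AUC of the time curves calculated. 6−8 mice per group, mean ± SEM. Two-way ANOVA with Bonferroni post hoc test.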

Mus musculus [22] = test: Antinociceptive activity in CD1 mouse assessed as increase in tail-flick latency at 4.2 umol/kg, sc measured up to 3 to 4 hrs post dose; format: functional, organism-based; summary of the method: as §2

T1 sequence (P35372 whole entry, the tested form may be a part): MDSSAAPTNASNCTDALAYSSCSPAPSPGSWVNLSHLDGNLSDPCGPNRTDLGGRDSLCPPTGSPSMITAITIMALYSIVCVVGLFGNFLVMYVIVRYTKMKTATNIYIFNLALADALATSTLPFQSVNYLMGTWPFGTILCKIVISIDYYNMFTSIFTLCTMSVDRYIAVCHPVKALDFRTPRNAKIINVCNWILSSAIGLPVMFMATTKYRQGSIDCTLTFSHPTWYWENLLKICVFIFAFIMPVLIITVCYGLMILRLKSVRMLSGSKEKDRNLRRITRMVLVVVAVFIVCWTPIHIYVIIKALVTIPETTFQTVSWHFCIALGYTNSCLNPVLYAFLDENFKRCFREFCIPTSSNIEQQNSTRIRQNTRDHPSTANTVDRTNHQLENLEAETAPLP

Compound: Cc1cc(O)cc(C)c1C[C@H](N)C(=O)N[C@H](CCCNC(=N)N)C(=O)N[C@@H](Cc1ccccc1)C(=O)N[C@@H](Cc1ccccc1)C(N)=O
Activity (Mus musculus [1]): Active
Activity (Mu-type opioid receptor [2]): inactive
Activity (Mus musculus [3]): Active
Ki (Mu-type opioid receptor [4]): 0.037 nM
EC50 (Mu-type opioid receptor [5]): 0.19 nM

remaining at 72 h [6]: 20%
Compound: H-FQFQFK-NH2

remaining at 72 h [6]: 20%
Compound: H-FEFQFK-NH2

Compound: Cc1cc(O)cc(C)c1C[C@H](N)C(=O)N[C@H](CCCNC(=N)N)C(=O)N[C@H]1Cc2ccccc2CN(CCC(N)=O)C1=O
Activity (Mu-type opioid receptor [2]): inactive
Activity (Mus musculus [7]): Active
Activity (Mus musculus [8]): Active

Compound: Cc1cc(O)cc(C)c1C[C@H](N)C(=O)N[C@H](CCCNC(=N)N)C(=O)N[C@H]1Cc2ccccc2CN(CCC(=O)N[C@@H](Cc2ccccc2)C(=O)N[C@@H](CCC(N)=O)C(=O)N[C@@H](Cc2ccccc2)C(=O)N[C@@H](CCC(N)=O)C(=O)N[C@@H](Cc2ccccc2)C(=O)N[C@@H](CCCCN)C(N)=O)C1=O (H-[Dmt][dR][X1]FQFQFK-NH2)
Ki (Mu-type opioid receptor [4]): 5 to 141 nM

Compound: Cc1cc(O)cc(C)c1C[C@H](N)C(=O)N[C@H](CCCCN)C(=O)N[C@@H](Cc1ccccc1)C(=O)N[C@@H](Cc1ccccc1)C(=O)N[C@@H](CCC(=O)O)C(=O)N[C@@H](Cc1ccccc1)C(=O)N[C@@H](CCC(N)=O)C(=O)N[C@@H](Cc1ccccc1)C(=O)N[C@@H](CCCCN)C(N)=O (H-[Dmt][dK]FFEFQFK-NH2)
Activity (Mus musculus [9]): Active
Ki (Mu-type opioid receptor [4]): 5 to 141 nM

Compound: Cc1cc(O)cc(C)c1C[C@H](N)C(=O)N[C@H](CCCNC(=N)N)C(=O)N[C@@H](Cc1ccccc1)C(=O)N[C@@H](Cc1ccccc1)C(=O)N[C@@H](CCC(N)=O)C(=O)N[C@H](CC(=O)N[C@@H](Cc1ccccc1)C(=O)N[C@@H](CCC(N)=O)C(=O)N[C@@H](Cc1ccccc1)C(=O)N[C@@H](CCCCN)C(N)=O)Cc1ccccc1 (H-[Dmt][dR]FFQ[β3hF]FQFK-NH2)
Activity (Mus musculus [10]): inactive
Activity (Mus musculus [11]): inactive
Ki (Mu-type opioid receptor [4]): 5 to 141 nM
half-life at 9 µM [12]: 123 min

Compound: Cc1cc(O)cc(C)c1C[C@H](N)C(=O)N[C@H](CCCCN)C(=O)N[C@@H](Cc1ccccc1)C(=O)N[C@@H](Cc1ccccc1)C(N)=O
Activity (Mus musculus [13]): Active
Activity (Mu-type opioid receptor [2]): inactive
Activity (Mus musculus [3]): Active
EC50 (Mu-type opioid receptor [5]): 0.1 to 0.86 nM

Compound: Cc1cc(O)cc(C)c1C[C@H](N)C(=O)N[C@H](CCCCN)C(=O)N[C@@H](Cc1ccccc1)C(=O)N[C@@H](Cc1ccccc1)C(=O)N[C@@H](CCC(N)=O)C(=O)N[C@@H](Cc1ccccc1)C(=O)N[C@@H](CCC(N)=O)C(=O)N[C@@H](Cc1ccccc1)C(=O)N[C@@H](CCCCN)C(N)=O (H-[Dmt][dK]FFQFQFK-NH2)
Activity (Mus musculus [9]): Active
Ki (Mu-type opioid receptor [4]): 5 to 141 nM

half-life at 9 µM [12]: 18 min
Compound: N=C(N)NCCC[C@@H](NC(=O)[C@@H](N)Cc1ccc(O)cc1)C(=O)N[C@@H](Cc1ccccc1)C(=O)N[C@@H](Cc1ccccc1)C(=O)N[C@@H](CCC(N)=O)C(=O)N[C@@H](Cc1ccccc1)C(=O)N[C@@H](CCC(N)=O)C(=O)N[C@@H](Cc1ccccc1)C(=O)N[C@@H](CCCCN)C(N)=O

Compound: Cc1cc(O)cc(C)c1C[C@H](N)C(=O)N1CCC[C@H]1C(=O)N[C@@H](Cc1ccccc1)C(=O)N[C@@H](Cc1ccccc1)C(=O)N[C@@H](CCC(N)=O)C(=O)N[C@@H](Cc1ccccc1)C(=O)N[C@@H](CCC(N)=O)C(=O)N[C@@H](Cc1ccccc1)C(=O)N[C@@H](CCCCN)C(N)=O (H-[Dmt]PFFQFQFK-NH2)
Ki (Mu-type opioid receptor [4]): 5 to 141 nM

Compound: Cc1cc(O)cc(C)c1C[C@H](N)C(=O)N1CCC[C@H]1C(=O)N[C@@H](Cc1ccccc1)C(=O)N[C@@H](Cc1ccccc1)C(N)=O
Activity (Mu-type opioid receptor [2]): inactive
MPE (Mus musculus [14]): <80%
EC50 (Mu-type opioid receptor [5]): 0.1 to 0.86 nM

Compound: Cc1cc(O)cc(C)c1C[C@H](N)C(=O)N1CCC[C@H]1C(=O)N[C@@H](Cc1c[nH]c2ccccc12)C(=O)N[C@@H](Cc1ccccc1)C(N)=O
MPE (Mus musculus [15]): <80%
Activity (Mu-type opioid receptor [2]): inactive
EC50 (Mu-type opioid receptor [5]): 0.1 to 0.86 nM

Compound: Cc1cc(O)cc(C)c1C[C@H](N)C(=O)N1CCC[C@H]1C(=O)N[C@@H](Cc1c[nH]c2ccccc12)C(=O)N[C@@H](Cc1ccccc1)C(=O)N[C@@H](CCC(N)=O)C(=O)N[C@@H](Cc1ccccc1)C(=O)N[C@@H](CCC(N)=O)C(=O)N[C@@H](Cc1ccccc1)C(=O)N[C@@H](CCCCN)C(N)=O (H-[Dmt]PWFQFQFK-NH2)
Ki (Mu-type opioid receptor [4]): 5 to 141 nM

Drug metabolism [16]: Metabolite_Detected
Drug metabolism [17]: Metabolite_Detected
Drug metabolism [19]: Metabolite_Detected
half-life at 9 µM [12]: 16 min
Compound: Cc1cc(O)cc(C)c1C[C@H](N)C(=O)N[C@H](CCCNC(=N)N)C(=O)N[C@@H](Cc1ccccc1)C(=O)N[C@@H](Cc1ccccc1)C(=O)N[C@@H](CCC(N)=O)C(=O)N[C@@H](Cc1ccccc1)C(=O)N[C@@H](CCC(N)=O)C(=O)N[C@@H](Cc1ccccc1)C(=O)N[C@@H](CCCCN)C(N)=O (H-[Dmt][dR]FFQFQFK-NH2)
Activity (Mus musculus [18]): Active

Compound: Cc1cc(O)cc(C)c1C[C@H](N)C(=O)N[C@H](CCCNC(=N)N)C(=O)N[C@@H](Cc1ccccc1)C(=O)N[C@@H](Cc1ccccc1)C(=O)N[C@@H](CCC(N)=O)C(=O)N[C@@H](Cc1ccccc1)C(=O)N[C@@H](CCC(N)=O)C(=O)O
Ki (Mu-type opioid receptor [4]): 6.16 nM
Activity (Mus musculus [20]): Active
EC50 (Mu-type opioid receptor [5]): 47.5 nM

Compound: Cc1cc(O)cc(C)c1C[C@H](N)C(=O)N1CCC[C@H]1C(=O)N[C@@H](Cc1ccccc1)C(=O)N[C@@H](Cc1ccccc1)C(=O)N[C@@H](CCC(=O)O)C(=O)N[C@@H](Cc1ccccc1)C(=O)N[C@@H](CCC(N)=O)C(=O)N[C@@H](Cc1ccccc1)C(=O)N[C@@H](CCCCN)C(N)=O
Ki (Mu-type opioid receptor [4]): 5 to 141 nM

Compound: Cc1cc(O)cc(C)c1C[C@H](N)C(=O)N[C@H](CCCNC(=N)N)C(=O)N[C@@H](Cc1ccccc1)C(=O)O
Activity (Mus musculus [21]): Active
Ki (Mu-type opioid receptor [4]): 0.52 nM
EC50 (Mu-type opioid receptor [5]): 3.67 nM

Compound: Cc1cc(O)cc(C)c1C[C@H](N)C(=O)N[C@H](CCCNC(=N)N)C(=O)N[C@@H](Cc1ccccc1)C(=O)N[C@@H](Cc1ccccc1)C(=O)N[C@@H](CCC(N)=O)C(=O)O
Ki (Mu-type opioid receptor [4]): 0.34 nM
Activity (Mus musculus [22]): Active
EC50 (Mu-type opioid receptor [5]): 0.28 nM

— ChEMBL document CHEMBL4270665, “Biodegradable Amphipathic Peptide Hydrogels as Extended-Release System for Opioid Peptides” (J Med Chem, 2018)
